What was measured:
Type in all cases: functional
[1] = system: A498; test: Growth inhibition of human A498 cells incubated for 48 hrs by sulforhodamine B assay; details: A498, 48 h
Outline: (§1)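 NCI-60 five-dose screen at 0.01, 0.1, 1, 10 and 100 µM, 48 h incubation, sulforhodamine B end point. GI50 (50% decrease in net growth), TGI (total growth inhibition) and LC50 (net 50% loss of initial cells) taken from log concentration versus % growth inhibition curves.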

[2] = system: M14; test: Growth inhibition of human M14 cells incubated for 48 hrs by sulforhodamine B assay; details: M14, 48 h; for CC50: read-out: LC50 (the source's name); outline: as §1
[3] = system: OVCAR-3; test: Growth inhibition of human OVCAR3 cells incubated for 48 hrs by sulforhodamine B assay; details: OVCAR-3, 48 h; for CC50: read-out: LC50 (the source's name); outline: as §1
[4] = system: SW-620; test: Growth inhibition of human SW620 cells incubated for 48 hrs by sulforhodamine B assay; details: SW-620, 48 h; for CC50: read-out: LC50 (the source's name)
Outline: (§2)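 NCI 60 human tumour cell line panel, five-dose study at 0.01, 0.1, 1, 10 and 100 µM, 48 h incubation. Sulforhodamine B protein-binding dye end point. GI50 (50% decrease in net cell growth), TGI (total growth inhibition) and LC50 (net 50% loss of initial cells) read from log concentration versus % growth inhibition curves.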

[5] = system: SK-MEL-2; test: Growth inhibition of human SK-MEL-2 cells incubated for 48 hrs by sulforhodamine B assay; details: SK-MEL-2, 48 h; for CC50: read-out: LC50 (the source's name); outline: as §2
[6] = system: HL-60(TB); test: Growth inhibition of human HL-60(TB) cells incubated for 48 hrs by sulforhodamine B assay; details: HL-60, 48 h; for CC50: read-out: LC50 (the source's name)
Outline: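 NCI-60 five-dose screen at 0.01, 0.1, 1, 10 and 100 µM for 48 h, sulforhodamine B read-out. GI50 taken from log concentration versus % growth inhibition curves as the concentration giving 50% decrease in net cell growth.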

[7] = system: MDA-MB-468; test: Growth inhibition of human MDA-MB-468 cells incubated for 48 hrs by sulforhodamine B assay; details: MDA-MB-468, 48 h; for CC50: read-out: LC50 (the source's name); outline: as §1
[8] = system: LOX IMVI; test: Growth inhibition of human LOXIMVI cells incubated for 48 hrs by sulforhodamine B assay; details: for CC50: read-out: LC50 (the source's name); outline: as §1
[9] = system: SNB-19; test: Growth inhibition of human SNB19 cells incubated for 48 hrs by sulforhodamine B assay; details: SNB-19, 48 h; for CC50: read-out: LC50 (the source's name); outline: as §2
[10] = system: TK-10; test: Growth inhibition of human TK10 cells incubated for 48 hrs by sulforhodamine B assay; details: TK-10, 48 h; for CC50: read-out: LC50 (the source's name); outline: as §2
[11] = system: U-251; test: Growth inhibition of human U251 cells incubated for 48 hrs by sulforhodamine B assay; details: U-251, 48 h; for CC50: read-out: LC50 (the source's name); outline: as §2
[12] = system: SR; test: Growth inhibition of human SR cells incubated for 48 hrs by sulforhodamine B assay; details: for CC50: read-out: LC50 (the source's name); outline: as §2
[13] = system: OVCAR-5; test: Growth inhibition of human OVCAR5 cells incubated for 48 hrs by sulforhodamine B assay; details: OVCAR-5, 48 h; outline: as §1
[14] = system: NCI-H522; test: Growth inhibition of human NCI-H522 cells incubated for 48 hrs by sulforhodamine B assay; details: NCI-H522, 48 h; for CC50: read-out: LC50 (the source's name); outline: as §1
[15] = system: HT-29; test: Growth inhibition of human HT-29 cells incubated for 48 hrs by sulforhodamine B assay; details: HT-29, 48 h; outline: as §1
[16] = system: NCI-H460; test: Growth inhibition of human NCI-H460 cells incubated for 48 hrs by sulforhodamine B assay; details: NCI-H460, 48 h; for CC50: read-out: LC50 (the source's name); outline: as §1
[17] = system: Hs-578T; test: Growth inhibition of human Hs 578T cells incubated for 48 hrs by sulforhodamine B assay; outline: as §1
[18] = system: NCI-H322M; test: Growth inhibition of human NCI-H322M cells incubated for 48 hrs by sulforhodamine B assay; details: for CC50: read-out: LC50 (the source's name); outline: as §1
[19] = system: UACC-257; test: Growth inhibition of human UACC257 cells incubated for 48 hrs by sulforhodamine B assay; details: UACC-257, 48 h; for CC50: read-out: LC50 (the source's name); outline: as §2
[20] = system: T47D; test: Growth inhibition of human T47D cells incubated for 48 hrs by sulforhodamine B assay; details: for CC50: read-out: LC50 (the source's name); outline: as §2
[21] = system: BT-549; test: Growth inhibition of human BT549 cells incubated for 48 hrs by sulforhodamine B assay; details: BT-549, 48 h; for CC50: read-out: LC50 (the source's name); outline: as §1
[22] = system: OVCAR-8; test: Growth inhibition of human OVCAR8 cells incubated for 48 hrs by sulforhodamine B assay; details: OVCAR-8, 48 h; outline: as §1
[23] = system: OVCAR-4; test: Growth inhibition of human OVCAR4 cells incubated for 48 hrs by sulforhodamine B assay; details: OVCAR-4, 48 h; outline: as §1
[24] = system: SF-295; test: Growth inhibition of human SF295 cells incubated for 48 hrs by sulforhodamine B assay; details: SF-295, 48 h; for CC50: read-out: LC50 (the source's name); outline: as §2
[25] = system: ACHN; test: Growth inhibition of human ACHN cells incubated for 48 hrs by sulforhodamine B assay; details: for CC50: read-out: LC50 (the source's name); outline: as §1
[26] = system: CCRF-CEM; test: Growth inhibition of human CCRF-CEM cells incubated for 48 hrs by sulforhodamine B assay; details: for CC50: read-out: LC50 (the source's name); outline: as §1
[27] = system: PC-3; test: Growth inhibition of human PC3 cells incubated for 48 hrs by sulforhodamine B assay; details: PC-3, 48 h; for CC50: read-out: LC50 (the source's name); outline: as §1
[28] = system: HOP-92; test: Anticancer activity against human HOP92 cells assessed as cell growth at 10 uM after 48 hrs by sulforhodamine B assay relative to control; details: HOP-92, 48 h, read-out: Activity
Outline: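 Single-dose NCI-60 panel screen: compound added at 10 µM and the culture incubated 48 h. The end point was read by protein staining with sulforhodamine B. The value is percent growth of treated cells relative to untreated control cells, reported as a mean graph across the panel.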

[29] = read-out: LC50 (the source's name)

C=C1CC[C@@H]2[C@](C)(COC(C)=O)[C@H](OC(C)=O)CC[C@@]2(C)[C@H]1CC(Nc1ccc(S(=O)(=O)Nc2cc(C)on2)cc1)C1=CCOC1=O (some centres not stated)
GI50 [1]: 7.69 µM
LC50 (concentration giving net 50% loss of initial cells) [1]: 45 µM
TGI [1]: 20.3 µM
GI50 [2]: 1.69 µM
TGI [2]: 4.17 µM
CC50 [2]: 10.8 µM
GI50 [3]: 1.66 µM
TGI [3]: 3.09 µM
CC50 [3]: 5.75 µM
GI50 [4]: 1.32 µM
TGI [4]: 2.91 µM
CC50 [4]: 6.44 µM
GI50 [5]: 2.04 µM
TGI [5]: 4.4 µM
CC50 [5]: 9.49 µM
GI50 [6]: 1.39 µM
TGI [6]: 3.69 µM
CC50 [6]: 9.82 µM
GI50 [7]: 1.49 µM
TGI [7]: 3.29 µM
CC50 [7]: 7.27 µM
GI50 [8]: 1.18 µM
TGI [8]: 2.54 µM
CC50 [8]: 5.46 µM
GI50 [9]: 3.12 µM
TGI [9]: 12.2 µM
CC50 [9]: 46.4 µM
GI50 [10]: 3.04 µM
TGI [10]: 7.11 µM
CC50 [10]: 23.8 µM
GI50 [11]: 1.89 µM
TGI [11]: 3.4 µM
CC50 [11]: 6.12 µM
GI50 [12]: 0.37 µM
TGI [12]: 3.36 µM
CC50 [12]: > 100 µM
GI50 [13]: 2.16 µM
LC50 (concentration causing net 50% loss of initial cells) [13]: 7.61 µM
TGI [13]: 4.05 µM
GI50 [14]: 1.04 µM
TGI [14]: 2.42 µM
CC50 [14]: 5.61 µM
GI50 [15]: 1.58 µM
TGI [15]: 3.09 µM
CC50 [15, 29]: 6.04 µM
GI50 [16]: 2.35 µM
TGI [16]: 5.7 µM
CC50 [16]: 27.7 µM
GI50 [17]: 3.92 µM
LC50 [17]: > 100 µM
TGI [17]: 26.7 µM
GI50 [18]: 4.68 µM
TGI [18]: 16.1 µM
CC50 [18]: 44.6 µM
GI50 [19]: 2.95 µM
TGI [19]: 6.19 µM
CC50 [19]: 18.7 µM
GI50 [20]: 2.8 µM
TGI [20]: 7.37 µM
CC50 [20]: > 100 µM
GI50 [21]: 1.79 µM
TGI [21]: 3.47 µM
CC50 [21]: 6.73 µM
GI50 [22]: 1.88 µM
TGI [22]: 4.3 µM
CC50 [22, 29]: 9.83 µM
GI50 [23]: 2.91 µM
LC50 [23]: 35.1 µM
TGI [23]: 10.5 µM
GI50 [24]: 8.13 µM
TGI [24]: 21 µM
CC50 [24]: 47.7 µM
GI50 [25]: 1.71 µM
TGI [25]: 3.48 µM
CC50 [25]: 7.05 µM
GI50 [26]: 0.47 µM
TGI [26]: 2.71 µM
CC50 [26]: > 100 µM
GI50 [27]: 1.98 µM
TGI [27]: 4.31 µM
CC50 [27]: 9.4 µM

C=C1CC[C@@H]2[C@](C)(COC(C)=O)[C@H](OC(C)=O)CC[C@@]2(C)[C@H]1CC(Nc1ccc(S(=O)(=O)Nc2ccc(Cl)nn2)cc1)C1=CCOC1=O (some centres not stated)
GI50 [1]: 1.4 µM
LC50 (concentration giving net 50% loss of initial cells) [1]: 15.6 µM
TGI [1]: 4.26 µM
GI50 [2]: 1.45 µM
TGI [2]: 3.41 µM
CC50 [2]: 8.04 µM
GI50 [3]: 1.22 µM
TGI [3]: 2.51 µM
CC50 [3]: 5.18 µM
GI50 [4]: 1.07 µM
TGI [4]: 2.8 µM
CC50 [4]: 7.34 µM
GI50 [5]: 1.77 µM
TGI [5]: 3.99 µM
CC50 [5]: 8.97 µM
GI50 [6]: 1.32 µM
TGI [6]: 4.44 µM
CC50 [6]: > 100 µM
GI50 [7]: 1.32 µM
TGI [7]: 3.37 µM
CC50 [7]: 8.62 µM
GI50 [8]: 0.29 µM
TGI [8]: 1.19 µM
CC50 [8]: 4.17 µM
GI50 [9]: 1.91 µM
TGI [9]: 3.91 µM
CC50 [9]: 8 µM
GI50 [10]: 2.13 µM
TGI [10]: 4.19 µM
CC50 [10]: 8.25 µM
GI50 [11]: 1.68 µM
TGI [11]: 3.05 µM
CC50 [11]: 5.52 µM
GI50 [12]: 1.35 µM
TGI [12]: 8.1 µM
CC50 [12]: > 100 µM
GI50 [13]: 2.01 µM
LC50 (concentration causing net 50% loss of initial cells) [13]: 8.63 µM
TGI [13]: 4.16 µM
GI50 [14]: 0.75 µM
TGI [14]: 2.1 µM
CC50 [14]: 4.82 µM
GI50 [15]: 1.18 µM
TGI [15]: 2.68 µM
GI50 [16]: 2.03 µM
TGI [16]: 4.31 µM
CC50 [16]: 9.15 µM
GI50 [17]: 6.17 µM
LC50 [17]: > 100 µM
TGI [17]: > 100 µM
GI50 [18]: 2.97 µM
TGI [18]: 11.6 µM
CC50 [18]: 36.1 µM
GI50 [19]: 1.67 µM
TGI [19]: 3.89 µM
CC50 [19]: 9.03 µM
GI50 [20]: 1.51 µM
TGI [20]: 4.25 µM
CC50 [20]: > 100 µM
GI50 [21]: 1.58 µM
TGI [21]: 3.14 µM
CC50 [21]: 6.28 µM
GI50 [22]: 1.35 µM
TGI [22]: 3.43 µM
GI50 [23]: 1.47 µM
LC50 [23]: 6.82 µM
TGI [23]: 3.17 µM
GI50 [24]: 3.28 µM
TGI [24]: 12.6 µM
CC50 [24]: 35.6 µM
GI50 [25]: 1.68 µM
TGI [25]: 3.32 µM
CC50 [25]: 6.57 µM
growth at 10 µM [28]: 69.8%
GI50 [26]: 0.46 µM
TGI [26]: 2.6 µM
CC50 [26]: > 100 µM
GI50 [27]: 2.24 µM
TGI [27]: 5.25 µM
CC50 [27]: 15.8 µM

C=C1CC[C@@H]2[C@](C)(COC(C)=O)[C@H](OC(C)=O)CC[C@@]2(C)[C@H]1CC(Nc1ccc(S(=O)(=O)Nc2nc(C)cc(C)n2)cc1)C1=CCOC1=O (some centres not stated)
growth at 10 µM [28]: 90.1%
